Source: PubChem BioAssay
MC4R barr agon: human MC4R agonism via beta-arrestin; activation, % at 8.9 µM; 0.98% of 360,000 active; AID 540308; P32245; U2OS MC4R beta-arrestin complementation, luminescence; percent of melanotan II response, DMSO zero;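 active means activation above a per-plate cutoff, the mean activation of sample wells on that plate plus 3 SD, cut at about 8% in these data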
Target sequence (P32245 whole entry, looked up): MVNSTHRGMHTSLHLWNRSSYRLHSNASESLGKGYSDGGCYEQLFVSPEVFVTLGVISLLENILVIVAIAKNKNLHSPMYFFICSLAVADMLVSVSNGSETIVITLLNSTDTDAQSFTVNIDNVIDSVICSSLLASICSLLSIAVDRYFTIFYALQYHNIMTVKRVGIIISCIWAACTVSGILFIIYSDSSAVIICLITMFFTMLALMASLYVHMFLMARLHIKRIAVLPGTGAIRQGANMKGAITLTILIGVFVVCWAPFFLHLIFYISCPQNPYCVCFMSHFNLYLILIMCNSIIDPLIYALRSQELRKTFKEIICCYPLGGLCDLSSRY
MC4R antagonist: human MC4R antagonism in cAMP assay; P32245; MC4R-expressing cells, MTII-stimulated cAMP, LANCE TR-FRET; inhibition, % at 6.5 µM; 0.48% of 360,000 active; AID 540295;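 active means inhibition above its plate's cutoff, the mean of tested wells on that plate plus 3 SD, cut at about 29% in these data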;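 further: 0% = Melanotan II alone and 100% = Melanotan II plus saturating MCL0020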
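System – human MC4R-expressing U2OS cells · Also added – Melanotan II · Dosing – one concentration, 6.5 µM nominal · Timing – 30-min compound, 1-h challenge, 1-h detection, room temperature · Measured by – Eu-cAMP/anti-cAMP TR-FRET, emission 671 nm · Replicates – singlicate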
CFTR F508del cor: correctors of CFTR F508del function in bronchial epithelial cells | activity (quench increase), % at 7.58 µM | CFBE cells, YFP halide quenching; stimulated with forskolin plus potentiator P3; % fluorescence drop versus neutral controls | 0.36% of 350,000 active;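 active means mean added fluorescence quench of at least 8% versus neutral control, with both replicates also reaching 8%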;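 further: cells transiently co-express mutant CFTR-F508del with the halide-sensitive YFP; corrector assay measuring rescue of mutant channel to the surface after 24 h compound exposure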
SMARCA2 act: SMARCA2 function activation, primary screen; MG213 cells, MMTV-luciferase reporter, dexamethasone, overnight; activation, % at 9.1 µM; 1% of 370,000 active; AID 652017; in the data active means activation above about 7.8%;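 further: 0% = vehicle wells and 100% = reference activator wells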
SMARCA2 act conf: SMARCA2 activation, confirmation screen. activation, % at 9.1 µM. 30% of 3,500 active. MG213 cells, MMTV-luciferase with dexamethasone, luminescence, overnight; MG213 cells expressing E1A, Rb sequestered; DMSO wells 0%, reference activator 100%. shares compounds with SMARCA2 act;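 active means activation above its plate's cutoff, the mean activation of tested wells plus 3 SD, cut at about 7.9% in these data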
GAL4-VP16 Luc: counter-screen for SMARCA2 activators: GAL4-VP16 luciferase reporter activation; shares compounds with SMARCA2 act; HEK293 GAL4-VP16 pG5luc reporter, luciferase luminescence; scaled: DMSO wells 0%, SAHA wells 100%; activation, % at 9.1 µM; 41% of 3,500 active; AID 686939;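 active means activation above the solvent-only control well mean plus 3 SD, averaged across control plates, cut at about 5.2% in these data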
The depositor's hits bear a star; . = not tested or not shown. An excerpt weighted towards active compounds, which were near 2.1% of everything screened.

SMILES	MC4R barr agon	MC4R antagonist	CFTR F508del cor	SMARCA2 act	SMARCA2 act conf	GAL4-VP16 Luc
O=C(NCCC1=CCCCC1)C1CCC(CNc2nc(=S)[nH]c3ccccc23)CC1 (configuration not stated)	-1.6	-1.0	-5.7	1.3	.	.
O=C(Nc1ccccc1Cl)c1ccc([N+](=O)[O-])o1	-1.6	9.1	-4.5	9.0*	17.5*	2.6
CCSc1nc(N2CCOCC2)c2ccccc2n1	-1.4	7.3	.	13.5*	2.8	0.7
NS(=O)(=O)c1ccc(NC(=S)N2CCN(Cc3ccc(Cl)c(Cl)c3)CC2)cc1	-1.3	1.6	2.8	-3.6	.	.
COc1ccc(NC(=O)N(C)C[C@@H]2Oc3c(NS(=O)(=O)c4ccc(Cl)cc4)cccc3C(=O)N([C@H](C)CO)C[C@@H]2C)cc1	.	.	-3.5	.	.	.
O=C(CCCN1C(=O)S/C(=C\C=C\c2ccccc2)C1=O)Nc1ccc(C(=O)O)cc1	1.0	24.4	4.4	8.5*	5.0	1.9
COc1ccc(NC(=S)N(CCc2c(C)[nH]c3ccccc23)Cc2cccnc2)cc1	1.4	6.9	1.8	9.1*	-1.8	0.2
O=C(CSc1nnc(-c2ccco2)o1)c1ccc([N+](=O)[O-])cc1	-2.4	6.0	0.1	-2.2	.	.
C=CCNC(=O)N1CCC(c2nc3ccc(Cl)cc3[nH]2)CC1	.	.	.	9.7*	-2.8	1.8
CCOc1ccc2nc(/N=C/c3c(C)[nH]n(-c4ccccc4)c3=O)sc2c1	1.8	-4.0	.	0.7	.	.
COc1cccc(CC2(CO)CCCN(Cc3ccc(C)s3)C2)c1 (configuration not stated)	0.3	-0.1	1.2	0.7	.	.
Nc1c(C(=O)N/N=C/c2ccc(Cl)cc2)cnn1-c1ccccc1	4.1	8.7	2.2	4.4	.	.
CCC(=O)c1cc2c(cc1NC(=O)c1ccc(C)cc1)OCCO2	0.8	0.8	.	0.5	.	.
Cc1cc(OCC(=O)Nc2ccc(CN3CCCCC3)cc2)ccc1Cl	2.6	23.2	0.8	0.6	.	.
C[C@@H]1CCCCO[C@H](CN(C)C(=O)Cc2ccccc2)[C@@H](C)CN([C@@H](C)CO)C(=O)c2cc(NC(=O)CCC(F)(F)F)ccc2O1	.	.	0.8	.	.	.
Cc1cc(C)c2[nH]c(C(=O)Nc3ccc4c(c3)OCO4)cc2c1	0.2	13.2	2.4	8.0*	-0.4	3.4
Cc1cc2nc(-c3cccnc3SCC(=O)NC(C)C)[nH]c2cc1C	-2.7	0.6	1.3	10.6*	8.4*	8.9*
CCOC(=O)/C=C1\CC(C(=O)OCC)Oc2c(OC)cccc21 (configuration not stated)	-3.1	-1.6	0.0	9.6*	-3.4	1.1
CC(=O)Nc1ccc(N(C(=O)Cc2c[nH]c3ccccc23)C(C(=O)NC2CCCCC2)c2ccco2)cc1 (configuration not stated)	-1.9	5.0	.	0.2	.	.
COc1ccccc1NC(=O)Nc1ccc(N2CCOCC2)cc1	-3.6	-4.6	0.2	8.8*	8.1*	5.6*
Cn1cnc2c(SCc3ccccc3)ncnc21	-2.3	-3.0	-4.3	9.7*	5.7	4.6
CCOC(=O)N1Cc2cc3ccccc3nc2C1	0.8	2.2	1.8	8.9*	7.6	10.4*
COc1ccc(/C(N)=N/OC(=O)c2ccc3c(c2)OCO3)cc1OC	-1.3	-6.4	-0.5	11.6*	9.7*	16.9*
Cc1cccc(/C(N)=N/OC(=O)c2ccco2)c1	0.0	-1.1	.	9.3*	18.6*	11.4*
CN(C(=O)c1cc2c(=O)n3ccccc3nc2n1C)C1CCCCC1	0.3	1.6	0.6	8.0*	2.2	13.7*
SMILES	MC4R barr agon	MC4R antagonist	CFTR F508del cor	SMARCA2 act	SMARCA2 act conf	GAL4-VP16 Luc
Cc1nccc(-c2cc(-c3ccc(Cl)cc3Cl)no2)n1	6.1	4.1	-3.1	16.2*	14.2*	2.8
ClCCn1cnc2c(SCc3ccccc3)ncnc21	-1.4	1.0	.	8.0*	3.7	5.2*
CCc1cccc(C)c1NC(=O)CSc1nc2ccncc2[nH]1	-1.9	-0.9	-0.6	0.7	.	.
Cc1ccc(NC(=O)C2CCCN(c3ncccn3)C2)cc1C (configuration not stated)	-0.8	11.1	-3.0	15.0*	6.9	7.0*
O=c1c2ccccc2nc2n1CCc1c-2[nH]c2ccccc12	4.7	6.6	-4.6	16.4*	8.4*	9.3*
Cc1ccc(-c2nnc(-n3nc(C)cc3C)c3ccccc23)cc1	-0.8	8.6	.	-2.0	.	.
O=C(c1cnccn1)N1CC(=O)N2[C@H](CO)[C@H](c3ccc(C#CC4CCCC4)cc3)[C@H]2C1	.	.	-3.5	.	.	.
N#Cc1cnc2sc3ccccc3n2c1=N	-1.4	-0.2	.	9.5*	9.2*	7.0*
O=C(/C=C/c1ccccc1)Nc1cccc(C(=O)NCc2ccccc2)c1	.	.	-3.5	-2.8	.	.
CNC(=O)c1ccsc1NC(=O)c1sc2ccccc2c1Cl	1.8	9.3	-1.7	11.1*	12.3*	7.5*
CCc1sc(C(=O)NCc2ccco2)cc1C	0.0	2.4	1.1	11.1*	-1.4	1.3
O=C(NC(=S)NCc1nc2ccccc2[nH]1)c1ccc(F)cc1	-3.5	4.2	-0.1	9.9*	6.7	3.6
CC=Cc1ccc2n(c1=O)C[C@H]1[C@H](CO)[C@@H](C(=O)NCC3CC3)N(CCC(F)(F)F)[C@@H]21 (mixture of isomers)	.	.	0.8	.	.	.
CC(C(=O)Nc1ccc(Cl)cc1)c1ncc(C(F)(F)F)cc1Cl (configuration not stated)	-0.1	-0.1	-1.5	4.2	.	.
C=CCN(C(=O)c1csnn1)C(C(=O)NCc1ccc(F)cc1)c1sccc1C (configuration not stated)	1.2	-2.8	0.9	8.0*	-3.0	-1.6
CCc1cccc(CC)c1NC(=O)C(CC)Sc1nc2ccncc2[nH]1 (configuration not stated)	-0.4	0.6	-1.0	8.3*	0.3	0.7
COc1ccc(N2CCN(C(c3cccs3)C(C)NC(=O)c3ccco3)CC2)cc1 (configuration not stated)	-1.5	3.5	.	-3.6	.	.
COc1ccc(NC(=O)N(C)C[C@H]2Oc3c(NC(=O)Nc4ccc(F)cc4)cccc3C(=O)N([C@H](C)CO)C[C@@H]2C)cc1	.	.	-1.2	.	.	.
C[C@H](CO)N1C[C@H](C)[C@H](CN(C)S(=O)(=O)c2cccs2)Oc2ncccc2C1=O	.	.	0.4	.	.	.
O=C(COC(=O)/C=C/c1ccc([N+](=O)[O-])cc1)NCc1ccccc1	1.7	-5.7	.	-2.2	.	.
CCCN(C)C[C@H]1Oc2cc(C#Cc3cccc(F)c3)ccc2S(=O)(=O)N([C@H](C)CO)C[C@@H]1C	.	.	-3.9	.	.	.
S=c1[nH]ncc2ccccc12	-1.1	-8.7	0.0	2.3	.	.
CCC(=O)N1[C@@H](CO)[C@H](c2ccccc2)C12CN(C(=O)NC1CCCC1)C2	.	.	-1.4	.	.	.
